Test results published in ChEMBL document CHEMBL1687761 (2010).
Converted amounts (≈) assume the structure as drawn.

Experiments:
Type in all cases: functional
Escherichia coli [1] = test: Antimicrobial activity against Escherichia coli XL1-Blue harboring pLBII-VIM-2 plasmid expressing VIM-2 W87A mutant beta-lactamase by broth microdilution method
Summary of the method: (§1)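 Isogenic E. coli XL-1 strains carried pLBII-VIM-2 encoding wild-type or mutant VIM-2, or the empty pBC-SK vector. β-Lactam MICs were determined by CLSI broth microdilution in cation-adjusted Mueller-Hinton broth.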

Escherichia coli [2] = test: Antimicrobial activity against Escherichia coli XL1-Blue harboring pBC-SK plasmid by broth microdilution method; summary of the method: as §1
Escherichia coli [3] = test: Antimicrobial activity against Escherichia coli XL1-Blue harboring pLBII-VIM-2 plasmid expressing VIM-2 A64W mutant beta-lactamase by broth microdilution method; summary of the method: as §1
Escherichia coli [4] = test: Antimicrobial activity against Escherichia coli XL1-Blue harboring pLBII-VIM-2 plasmid expressing VIM-2 beta-lactamase by broth microdilution method; summary of the method: as §1
Escherichia coli [5] = test: Antimicrobial activity against Escherichia coli XL1-Blue harboring pLBII-VIM-2 plasmid expressing VIM-2 W87F mutant beta-lactamase by broth microdilution method; summary of the method: as §1
Escherichia coli [6] = test: Antimicrobial activity against Escherichia coli XL1-Blue VIM-2 W87S mutant beta-lactamase by broth microdilution method
Escherichia coli [7] = test: Antimicrobial activity against Escherichia coli XL1-Blue VIM-2 F61V mutant beta-lactamase by broth microdilution method
Escherichia coli [8] = test: Antimicrobial activity against Escherichia coli XL1-Blue VIM-2 F61S mutant beta-lactamase by broth microdilution method
Escherichia coli [9] = test: Antimicrobial activity against Escherichia coli XL1-Blue VIM-2 F61T mutant beta-lactamase by broth microdilution method
Escherichia coli [10] = test: Antimicrobial activity against Escherichia coli XL1-Blue VIM-2 F61W mutant beta-lactamase by broth microdilution method
Escherichia coli [11] = test: Antimicrobial activity against Escherichia coli XL1-Blue VIM-2 F61L mutant beta-lactamase by broth microdilution method
Escherichia coli [12] = test: Antimicrobial activity against Escherichia coli XL1-Blue VIM-2 W87Y mutant beta-lactamase by broth microdilution method
Escherichia coli [13] = test: Antimicrobial activity against Escherichia coli XL1-Blue VIM-2 F61I mutant beta-lactamase by broth microdilution method
Escherichia coli [14] = test: Antimicrobial activity against Escherichia coli XL1-Blue VIM-2 W87Q mutant beta-lactamase by broth microdilution method
Escherichia coli [15] = test: Antimicrobial activity against Escherichia coli XL1-Blue VIM-2 F61G mutant beta-lactamase by broth microdilution method
Escherichia coli [16] = test: Antimicrobial activity against Escherichia coli XL1-Blue VIM-2 F61R mutant beta-lactamase by broth microdilution method
Escherichia coli [17] = test: Antimicrobial activity against Escherichia coli XL1-Blue VIM-2 W87T mutant beta-lactamase by broth microdilution method
Escherichia coli [18] = test: Antimicrobial activity against Escherichia coli XL1-Blue VIM-2 W87P mutant beta-lactamase by broth microdilution method
Escherichia coli [19] = test: Antimicrobial activity against Escherichia coli XL1-Blue VIM-2 W87N mutant beta-lactamase by broth microdilution method
Escherichia coli [20] = test: Antimicrobial activity against Escherichia coli XL1-Blue VIM-2 F61C mutant beta-lactamase by broth microdilution method
Escherichia coli [21] = test: Antimicrobial activity against Escherichia coli XL1-Blue VIM-2 F61Y mutant beta-lactamase by broth microdilution method
Escherichia coli [22] = test: Antimicrobial activity against Escherichia coli XL1-Blue VIM-2 W87I mutant beta-lactamase by broth microdilution method
Escherichia coli [23] = test: Antimicrobial activity against Escherichia coli XL1-Blue VIM-2 F61N mutant beta-lactamase by broth microdilution method
Escherichia coli [24] = test: Antimicrobial activity against Escherichia coli XL1-Blue VIM-2 W87A mutant beta-lactamase by broth microdilution method
Escherichia coli [25] = test: Antimicrobial activity against Escherichia coli XL1-Blue VIM-2 F61K mutant beta-lactamase by broth microdilution method
Escherichia coli [26] = test: Antimicrobial activity against Escherichia coli XL1-Blue VIM-2 W87G mutant beta-lactamase by broth microdilution method
Escherichia coli [27] = test: Antimicrobial activity against Escherichia coli XL1-Blue VIM-2 F61P mutant beta-lactamase by broth microdilution method
Escherichia coli [28] = test: Antimicrobial activity against Escherichia coli XL1-Blue VIM-2 W87R mutant beta-lactamase by broth microdilution method
Escherichia coli [29] = test: Antimicrobial activity against Escherichia coli XL1-Blue VIM-2 F61H mutant beta-lactamase by broth microdilution method
Escherichia coli [30] = test: Antimicrobial activity against Escherichia coli XL1-Blue VIM-2 F61A mutant beta-lactamase by broth microdilution method
Escherichia coli [31] = test: Antimicrobial activity against Escherichia coli XL1-Blue VIM-2 W87K mutant beta-lactamase by broth microdilution method
Escherichia coli [32] = test: Antimicrobial activity against Escherichia coli XL1-Blue VIM-2 W87M mutant beta-lactamase by broth microdilution method
Escherichia coli [33] = test: Antimicrobial activity against Escherichia coli XL1-Blue VIM-2 W87V mutant beta-lactamase by broth microdilution method
Escherichia coli [34] = test: Antimicrobial activity against Escherichia coli XL1-Blue VIM-2 W87F mutant beta-lactamase by broth microdilution method
Escherichia coli [35] = test: Antimicrobial activity against Escherichia coli XL1-Blue VIM-2 W87L mutant beta-lactamase by broth microdilution method

Compound: CO[C@@]1(NC(=O)Cc2cccs2)C(=O)N2C(C(=O)O)=C(COC(N)=O)CS[C@@H]21 [CEFOXITIN]
- MIC (Escherichia coli [1]): 8 µg/mL (≈ 18.7 µM)
- MIC (Escherichia coli [2]): 8 µg/mL (≈ 18.7 µM)
- MIC (Escherichia coli [3]): 128 µg/mL (≈ 299 µM)
- MIC (Escherichia coli [4]): 128 µg/mL (≈ 299 µM)
- MIC (Escherichia coli [5]): 8 µg/mL (≈ 18.7 µM)

Compound: C[C@@H](O)[C@H]1C(=O)N2C(C(=O)O)=C(SCCNC=N)C[C@H]12 [IMIPENEM ANHYDROUS]
- MIC (Escherichia coli [1]): 0.12 µg/mL (≈ 0.401 µM)
- MIC (Escherichia coli [3]): 1 µg/mL (≈ 3.34 µM)
- MIC (Escherichia coli [4]): 1 µg/mL (≈ 3.34 µM)

Compound: C[C@@H](O)[C@H]1C(=O)N2C(C(=O)O)=C(S[C@@H]3CN[C@H](C(=O)Nc4cccc(C(=O)O)c4)C3)[C@H](C)[C@H]12
- MIC (Escherichia coli [1]): ≤ 0.03 µg/mL
- MIC (Escherichia coli [2]): ≤ 0.03 µg/mL
- MIC (Escherichia coli [3]): 0.5 µg/mL (≈ 1.05 µM)
- MIC (Escherichia coli [4]): 0.5 µg/mL (≈ 1.05 µM)
- MIC (Escherichia coli [5]): ≤ 0.03 µg/mL

Compound: CCN1CCN(C(=O)N[C@@H](C(=O)N[C@@H]2C(=O)N3[C@@H]2SC(C)(C)[C@@H]3C(=O)O)c2ccccc2)C(=O)C1=O [PIPERACILLIN]
- MIC (Escherichia coli [1]): 0.5 µg/mL (≈ 0.966 µM)
- MIC (Escherichia coli [2]): 0.5 µg/mL (≈ 0.966 µM)
- MIC (Escherichia coli [3]): 8 µg/mL (≈ 15.5 µM)
- MIC (Escherichia coli [4]): 8 µg/mL (≈ 15.5 µM)
- MIC (Escherichia coli [5]): 0.5 µg/mL (≈ 0.966 µM)

Compound: CC1(C)S[C@@H]2[C@H](NC(=O)[C@H](N)c3ccccc3)C(=O)N2[C@H]1C(=O)O [AMPICILLIN]
- MIC (Escherichia coli [6]): ≤ 4 µg/mL
- MIC (Escherichia coli [7]): ≥ 32 µg/mL
- MIC (Escherichia coli [8]): 8 µg/mL (≈ 22.9 µM)
- MIC (Escherichia coli [9]): ≥ 32 µg/mL
- MIC (Escherichia coli [10]): ≥ 32 µg/mL
- MIC (Escherichia coli [11]): ≥ 32 µg/mL
- MIC (Escherichia coli [12]): ≤ 4 µg/mL
- MIC (Escherichia coli [13]): ≥ 32 µg/mL
- MIC (Escherichia coli [14]): ≤ 4 µg/mL
- MIC (Escherichia coli [15]): ≥ 32 µg/mL
- MIC (Escherichia coli [16]): 8 µg/mL (≈ 22.9 µM)
- MIC (Escherichia coli [17]): ≤ 4 µg/mL
- MIC (Escherichia coli [18]): ≤ 4 µg/mL
- MIC (Escherichia coli [19]): ≤ 4 µg/mL
- MIC (Escherichia coli [3]): 64 µg/mL (≈ 183 µM)
- MIC (Escherichia coli [20]): 8 µg/mL (≈ 22.9 µM)
- MIC (Escherichia coli [21]): ≥ 32 µg/mL
- MIC (Escherichia coli [22]): ≤ 4 µg/mL
- MIC (Escherichia coli [23]): ≥ 32 µg/mL
- MIC (Escherichia coli [24]): ≤ 4 µg/mL
- MIC (Escherichia coli [25]): ≥ 32 µg/mL
- MIC (Escherichia coli [26]): ≤ 4 µg/mL
- MIC (Escherichia coli [27]): 8 µg/mL (≈ 22.9 µM)
- MIC (Escherichia coli [28]): ≤ 4 µg/mL
- MIC (Escherichia coli [4]): 64 µg/mL (≈ 183 µM)
- MIC (Escherichia coli [29]): ≥ 32 µg/mL
- MIC (Escherichia coli [30]): ≥ 32 µg/mL
- MIC (Escherichia coli [5]): 8 µg/mL (≈ 22.9 µM)
- MIC (Escherichia coli [31]): ≤ 4 µg/mL
- MIC (Escherichia coli [32]): ≤ 4 µg/mL
- MIC (Escherichia coli [33]): ≤ 4 µg/mL
- MIC (Escherichia coli [34]): ≤ 4 µg/mL
- MIC (Escherichia coli [35]): ≤ 4 µg/mL

Compound: CC(=O)OCC1=C(C(=O)O)N2C(=O)[C@@H](NC(=O)Cc3cccs3)[C@H]2SC1 [CEPHALOTHIN]
- MIC (Escherichia coli [1]): 16 µg/mL (≈ 40.4 µM)
- MIC (Escherichia coli [2]): 16 µg/mL (≈ 40.4 µM)
- MIC (Escherichia coli [3]): 256 µg/mL (≈ 646 µM)
- MIC (Escherichia coli [4]): 256 µg/mL (≈ 646 µM)

Compound: C[C@@H](O)[C@H]1C(=O)N2C(C(=O)O)=C(S[C@@H]3CN[C@H](C(=O)N(C)C)C3)[C@H](C)[C@H]12 [MEROPENEM]
- MIC (Escherichia coli [1]): ≤ 0.03 µg/mL
- MIC (Escherichia coli [2]): ≤ 0.03 µg/mL
- MIC (Escherichia coli [3]): 0.5 µg/mL (≈ 1.3 µM)
- MIC (Escherichia coli [4]): 0.5 µg/mL (≈ 1.3 µM)
- MIC (Escherichia coli [5]): ≤ 0.03 µg/mL

Compound: CC(C)(O/N=C(\C(=O)N[C@@H]1C(=O)N2C(C(=O)[O-])=C(C[n+]3ccccc3)CS[C@H]12)c1csc(N)n1)C(=O)O [CEFTAZIDIME]
- MIC (Escherichia coli [1]): 0.12 µg/mL (≈ 0.22 µM)
- MIC (Escherichia coli [2]): 0.12 µg/mL (≈ 0.22 µM)
- MIC (Escherichia coli [3]): 2 µg/mL (≈ 3.66 µM)
- MIC (Escherichia coli [4]): 2 µg/mL (≈ 3.66 µM)
- MIC (Escherichia coli [5]): 0.12 µg/mL (≈ 0.22 µM)

Compound: CO/N=C(\C(=O)N[C@@H]1C(=O)N2C(C(=O)O)=C(CSc3nc(=O)c(O)nn3C)CS[C@H]12)c1csc(N)n1 [CEFTRIAXONE]
- MIC (Escherichia coli [1]): 0.12 µg/mL (≈ 0.216 µM)
- MIC (Escherichia coli [2]): 0.12 µg/mL (≈ 0.216 µM)
- MIC (Escherichia coli [3]): 4 µg/mL (≈ 7.21 µM)
- MIC (Escherichia coli [4]): 4 µg/mL (≈ 7.21 µM)
- MIC (Escherichia coli [5]): 0.12 µg/mL (≈ 0.216 µM)

Compound: CO/N=C(\C(=O)N[C@@H]1C(=O)N2C(C(=O)O)=C(COC(C)=O)CS[C@H]12)c1csc(N)n1 [CEFOTAXIME]
- MIC (Escherichia coli [1]): 0.12 µg/mL (≈ 0.263 µM)
- MIC (Escherichia coli [2]): 0.12 µg/mL (≈ 0.263 µM)
- MIC (Escherichia coli [3]): > 32 µg/mL
- MIC (Escherichia coli [4]): > 32 µg/mL
- MIC (Escherichia coli [5]): 0.12 µg/mL (≈ 0.263 µM)

Compound: CO/N=C(\C(=O)N[C@@H]1C(=O)N2C(C(=O)[O-])=C(C[N+]3(C)CCCC3)CS[C@H]12)c1csc(N)n1
- MIC (Escherichia coli [1]): 0.12 µg/mL (≈ 0.25 µM)
- MIC (Escherichia coli [3]): 0.5 µg/mL (≈ 1.04 µM)
- MIC (Escherichia coli [4]): 0.5 µg/mL (≈ 1.04 µM)

Compound: CO/N=C(\C(=O)N[C@@H]1C(=O)N2C(C(=O)O)=C(COC(N)=O)CS[C@H]12)c1ccco1 [CEFUROXIME]
- MIC (Escherichia coli [1]): 8 µg/mL (≈ 18.9 µM)
- MIC (Escherichia coli [2]): 8 µg/mL (≈ 18.9 µM)
- MIC (Escherichia coli [3]): 256 µg/mL (≈ 603 µM)
- MIC (Escherichia coli [4]): 256 µg/mL (≈ 603 µM)
- MIC (Escherichia coli [5]): 8 µg/mL (≈ 18.9 µM)

Compound: C[C@H]1[C@H](NC(=O)/C(=N\OC(C)(C)C(=O)O)c2csc(N)n2)C(=O)N1S(=O)(=O)O [AZTREONAM]
- MIC (Escherichia coli [1]): 0.12 µg/mL (≈ 0.276 µM)
- MIC (Escherichia coli [3]): 0.12 µg/mL (≈ 0.276 µM)
- MIC (Escherichia coli [4]): 0.12 µg/mL (≈ 0.276 µM)
